The record followed here is ChEMBL document CHEMBL1649417, “α,β-Unsaturated carbonyl system of chalcone-based derivatives is responsible for broad inhibition of proteasomal activity and preferential killing of human papilloma virus (HPV) positive cervical cancer cells” (J Med Chem, 2011).

Data set [1] has as its system HeLa. In words: Cytotoxicity against HPV18 transformed human HeLa cells after 48 hrs by XTT assay. In kind it is functional, cell-based. The procedure, abridged:
(§1)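 ATCC lines grown in DMEM with 10% FBS, penicillin/streptomycin, 5% CO2; 1,000 cells/well exposed to compound (HeLa and CaSki tested over 100 to 0.01 µM). After treatment, XTT labeling mixture for 4 h, absorbance at 450 nm. Triplicate runs; IC50 is the average of three independent determinations.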

Data set [2] deals with HeLa. Nature of the data set: Increase of polyubiquitinated accumulation in human HeLa cells at 10 uM after 8 hrs by immunoblotting. The data set is classed as functional, cell-based. The procedure, abridged: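 HeLa cells treated 8 h with or without compound, then lysates immunoblotted for poly-ubiquitinated proteins; β-actin antibody to confirm equal loading; bortezomib positive control.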

The nature of data set [3]: Inhibition of chymotrypsin-like activity of 20S proteasome isolated from human LCL after 30 mins by fluorimetric analysis. The procedure, abridged: (§2)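 Semipurified proteasome from lymphoblastoid cells: glass-bead lysis in Tris pH 7.5/MgCl2/DTT/2 mM ATP/sucrose buffer, differential and 100,000g ultracentrifugation. Preincubated with inhibitor 30 min at 37°C, then 45 min at 37°C with Suc-LLVY-AMC (chymotrypsin-like), Boc-LRR-AMC (trypsin-like) or Ac-YVAD-AMC (caspase/PGPH-like) in 50 mM Tris pH 7.5, 5 mM MgCl2, 1 mM DTT. Quenched with 1% SDS; ex 380/em 440 nm; percent inhibition versus untreated.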

The nature of data set [4]: Inhibition of trypsin-like activity of 20S proteasome isolated from human LCL after 30 mins by fluorimetric analysis. An outline of the steps:
as §2

The nature of data set [5]: Inhibition of PGPH-like activity of 20S proteasome isolated from human LCL after 30 mins by fluorimetric analysis. The procedure, abridged: as §2
Data set [6] concerns CaSki (Homo sapiens). In words: Cytotoxicity against CaSki transformed human cervical carcinoma cells after 48 hrs by XTT assay.
Data set [7] concerns the target Cathepsin D (Homo sapiens) (UniProt P07339). Nature of the data set: Inhibition of cathepsin D up to 50 uM by fluorometric analysis.
Data set [8] in a line: Inhibition of calpain up to 50 uM by fluorometric analysis.
Data set [9] relates to SiHa. Nature of the data set: Cytotoxicity against HPV16 transformed human SiHa cells after 48 hrs by XTT assay. In kind it is functional, cell-based. The procedure, abridged:
as §1

The test system of data set [10] is ME-180. In words: Cytotoxicity against HPV58 transformed human ME180 cells after 48 hrs by XTT assay. In kind it is functional, cell-based. The procedure, abridged: as §1
A general note: Formazan colour is commonly taken as a measure of viable cells.

Data set [11] can be described thus: Cytotoxicity against human keratinocytes assessed as effect on cell viability at 1.6 to 25 uM after 48 hrs by XTT assay. The note with it: keratinocyte. In kind it is cell-based. An outline of the steps: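 Primary keratinocytes cultured in defined Keratinocyte-SFM, treated 48 h at the indicated concentrations, 1,000 cells/well. XTT reagent for 4 h, absorbance at 450 nm; viability plotted as fraction of untreated control cultures; triplicate.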

Data set [12] deals with HeLa. In words: Inhibition of proteasome activity in human HeLa cells assessed as induction of ubiquitinG76V-FL reporter level at 1 uM after 8 hrs by luciferase assay. The procedure, abridged:
(§3)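 HeLa transiently transfected with Ub(G76V)4-FL or CMV-FL control, replated 24 h later at 1×10^4 cells/well, drug added after 18 h attachment. Luciferase measured in cell lysate, RLU expressed as % of control; SE from three independent experiments.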

In data set [13] the test system is HeLa. In words: Inhibition of proteasome activity in human HeLa cells assessed as induction of ubiquitinG76V-FL reporter level at 5 nM after 8 hrs by luciferase assay. The note with it: 1 µM, in the assay text read “at 1 µM” for “at 5 nM”. The procedure, abridged: as §3

Activity calls are given as the source filed them. No cut-off for these calls is given here. Bounds are passed on as bounds.

Chain of Cathepsin D (Homo sapiens) (P07339 65-162 limits assumed): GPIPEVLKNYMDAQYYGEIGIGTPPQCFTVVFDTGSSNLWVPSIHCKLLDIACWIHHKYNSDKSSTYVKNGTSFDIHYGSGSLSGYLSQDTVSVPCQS
Chain of Cathepsin D (Homo sapiens) (P07339 169-412 limits assumed): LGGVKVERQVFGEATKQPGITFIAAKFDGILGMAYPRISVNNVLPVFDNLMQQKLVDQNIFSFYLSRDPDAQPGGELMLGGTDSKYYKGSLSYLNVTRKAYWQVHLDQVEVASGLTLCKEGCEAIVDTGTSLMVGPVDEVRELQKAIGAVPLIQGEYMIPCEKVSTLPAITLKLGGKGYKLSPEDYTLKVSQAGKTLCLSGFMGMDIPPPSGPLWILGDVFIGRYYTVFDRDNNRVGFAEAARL

In the case of `CC(C)C[C@H](NC(=O)N1C/C(=C\c2ccc(Cl)c(Cl)c2)C(=O)/C(=C/c2ccc(Cl)c(Cl)c2)C1)C(=O)O`, the IC50 (commonly the point on the concentration scale where inhibition reaches its midpoint) in data set [1] was 10 µM; in [3], 9.3 µM; in [4], over 10 µM; in data set [5], over 10 µM; in data set [6], 20 µM. The outcome in [2] was Active.
As for `CN1C/C(=C\c2ccc(B(O)O)cc2)C(=O)/C(=C/c2ccc(B(O)O)cc2)C1`, the IC50 in [1] came to 8 µM; in data set [6], 9 µM.
`O=C(O)CC[C@H](NC(=O)N1C/C(=C\c2ccc(Cl)c(Cl)c2)C(=O)/C(=C/c2ccc(Cl)c(Cl)c2)C1)C(=O)N[C@@H](CC(=O)O)C(=O)O`: the IC50 in [1] and in data set [6] was over 50 µM throughout.
As for `N=C(N)NCCC[C@H](NC(=O)N1C/C(=C\c2ccc(Cl)c(Cl)c2)C(=O)/C(=C/c2ccc(Cl)c(Cl)c2)C1)C(=O)N[C@@H](CCCCN)C(=O)O`, the IC50 in [1] and in [6] was over 50 µM throughout.
Take `NCCCC[C@H](NC(=O)N1C/C(=C\c2ccc(Cl)c(Cl)c2)C(=O)/C(=C/c2ccc(Cl)c(Cl)c2)C1)C(=O)O`: the IC50 in [1] and in [6] was over 50 µM throughout.
`O=C1/C(=C/c2ccc(Cl)c(Cl)c2)CN(C(=O)N[C@@H](Cc2ccc(O)cc2)C(=O)O)C/C1=C\c1ccc(Cl)c(Cl)c1`: the IC50 in [1] is 10 µM; in data set [3], 4.2 µM; in [4] it was 8.4 µM; in [5] it was over 10 µM; in [6], 10 µM. Also, the outcome in [2] was Active.
Take `O=C1/C(=C/c2ccc(Cl)c(Cl)c2)CN(C(=O)N[C@@H](Cc2ccccc2)C(=O)O)C/C1=C\c1ccc(Cl)c(Cl)c1`: the IC50 in [1] came out at 0.32 µM; in data set [3] it was 4.8 µM; in data set [4] it was 6.6 µM; in [5] it was 6.2 µM; in data set [6], 1.5 µM. Moreover, in data set [2], the outcome was Active. The inhibition result in data set [7] and in data set [8] was “inactive” in each case. Also, the Activity result in data set [9] was “Dose-dependent effect”; in data set [10] it was “Dose-dependent effect”; in data set [11] it was “Non-toxic”. Also, the inhibition result in [12] and in data set [13] was “Active” each time.
Consider `O=C1/C(=C/c2ccc(Cl)c(Cl)c2)CN(C(=O)N[C@@H](Cc2ccccc2)C(=O)N[C@@H](Cc2ccc(O)cc2)C(=O)O)C/C1=C\c1ccc(Cl)c(Cl)c1`, for which the IC50 in [1] and in data set [6] was over 50 µM throughout.
Consider `N=C(N)NCCC[C@H](NC(=O)[C@H](CCCCN)NC(=O)N1C/C(=C\c2ccc(Cl)c(Cl)c2)C(=O)/C(=C/c2ccc(Cl)c(Cl)c2)C1)C(=O)O`, for which the IC50 in data set [1] and in data set [6] was over 50 µM each time.
As for `CC(C)C[C@H](NC(=O)[C@H](Cc1ccccc1)NC(=O)c1cnccn1)B(O)O`, the inhibition result in data set [12] and in data set [13] was “Active” in each case.
In the case of `O=C(O)CC[C@H](NC(=O)N1C/C(=C\c2ccc(Cl)c(Cl)c2)C(=O)/C(=C/c2ccc(Cl)c(Cl)c2)C1)C(=O)O`, the IC50 in data set [1] and in data set [6] was over 50 µM throughout. Further, the result in [2] was inactive.
